Measured values: publication PMC3228886 (Journal of medicinal chemistry, 2011)
pEC50: −log10 of the molar value. Counter-ions that a name gives are not always drawn.

What was measured:
Water solubility = format: physicochemical
human TLR2 = human TLR2 (Homo sapiens, UniProt O60603); experiment: TLR2-specific NF-κB induction reporter gene assay; format: cell-based; details: for TLR2-agonistic activity (in words): TLR2-specific reporter gene assay
In short: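 HEK-Blue reporter cells carry stably expressed secreted alkaline phosphatase under NF-κB promoters, inducible by TLR2 agonists. Cells were seeded at ~10⁵ cells/mL and grown to confluency, then stimulated for 12 h with serially diluted test compound. Supernatant sAP was read spectrophotometrically at 620 nm using an alkaline phosphatase-specific chromogen in the detection medium. Samples were run in quadruplicate, reported as means with standard deviations.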

human blood = details: ex vivo human blood models; cited from earlier work
rabbit = rabbit models; cited from earlier work
[1] = test system: murine models of immunization; details: cited from earlier work

human TLR2, sequence (O60603 21-784): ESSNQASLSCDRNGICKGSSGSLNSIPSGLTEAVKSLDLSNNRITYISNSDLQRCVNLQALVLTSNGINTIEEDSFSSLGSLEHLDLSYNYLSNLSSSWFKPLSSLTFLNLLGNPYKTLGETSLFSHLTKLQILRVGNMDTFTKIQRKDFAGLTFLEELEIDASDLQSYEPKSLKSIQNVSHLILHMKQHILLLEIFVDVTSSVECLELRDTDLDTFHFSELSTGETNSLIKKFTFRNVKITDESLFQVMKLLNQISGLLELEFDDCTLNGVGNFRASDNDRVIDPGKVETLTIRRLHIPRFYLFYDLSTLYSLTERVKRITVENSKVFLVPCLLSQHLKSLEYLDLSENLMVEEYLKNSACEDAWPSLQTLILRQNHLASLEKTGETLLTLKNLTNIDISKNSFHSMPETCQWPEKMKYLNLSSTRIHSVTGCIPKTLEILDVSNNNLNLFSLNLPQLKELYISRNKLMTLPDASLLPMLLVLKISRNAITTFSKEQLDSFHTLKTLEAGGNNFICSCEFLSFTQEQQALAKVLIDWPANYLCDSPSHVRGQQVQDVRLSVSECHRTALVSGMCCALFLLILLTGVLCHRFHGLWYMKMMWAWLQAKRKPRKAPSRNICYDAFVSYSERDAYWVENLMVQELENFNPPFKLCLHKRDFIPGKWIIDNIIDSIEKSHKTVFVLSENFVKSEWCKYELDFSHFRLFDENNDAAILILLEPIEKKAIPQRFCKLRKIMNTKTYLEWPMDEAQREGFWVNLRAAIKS
human TLR2, sequence (Q9Y2C9 32-796 partner): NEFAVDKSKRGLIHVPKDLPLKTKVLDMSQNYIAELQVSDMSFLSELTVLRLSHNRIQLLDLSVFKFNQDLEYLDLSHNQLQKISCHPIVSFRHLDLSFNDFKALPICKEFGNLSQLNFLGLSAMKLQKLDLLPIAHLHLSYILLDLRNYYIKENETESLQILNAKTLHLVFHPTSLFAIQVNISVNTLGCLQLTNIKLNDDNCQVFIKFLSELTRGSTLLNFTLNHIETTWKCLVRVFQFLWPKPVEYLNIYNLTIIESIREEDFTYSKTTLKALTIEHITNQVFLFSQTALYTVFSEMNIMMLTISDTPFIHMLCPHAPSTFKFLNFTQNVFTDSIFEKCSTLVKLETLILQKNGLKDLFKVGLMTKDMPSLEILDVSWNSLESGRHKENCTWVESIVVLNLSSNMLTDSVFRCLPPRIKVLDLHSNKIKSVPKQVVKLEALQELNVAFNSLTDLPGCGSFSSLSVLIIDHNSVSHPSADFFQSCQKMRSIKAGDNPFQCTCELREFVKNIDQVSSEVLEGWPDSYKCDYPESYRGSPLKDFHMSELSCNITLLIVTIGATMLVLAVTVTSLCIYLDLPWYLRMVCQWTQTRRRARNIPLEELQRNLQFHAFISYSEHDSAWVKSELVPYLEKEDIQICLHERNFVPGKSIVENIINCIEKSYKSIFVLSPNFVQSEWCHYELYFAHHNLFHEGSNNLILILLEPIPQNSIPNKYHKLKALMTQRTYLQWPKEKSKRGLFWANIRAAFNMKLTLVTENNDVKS

Row | TLR2-agonistic activity (in words) (human TLR2) | Structure (SMILES) | other results
1 | highly active | CCCCCCCCCCCCCCCC(=O)OC[C@H](CSC[C@H](N)C(=O)NCC(=O)OC(C)C)OC(=O)CCCCCCCCCCCCCCC [Compound 7] | Water solubility (Water solubility): not water-soluble
2 | highly active | CCCCC/C=C\C/C=C\CCCCCCCC(=O)OC[C@H](CSC[C@H](N)C(=O)NCC(=O)OC(C)C)OC(=O)CCCCCCC/C=C\C/C=C\CCCCC [Compound 8] | Water solubility (Water solubility): not water-soluble
3 | highly active | CC/C=C\C/C=C\C/C=C\CCCCCCCC(=O)OC[C@H](CSC[C@H](N)C(=O)NCC(=O)OC(C)C)OC(=O)CCCCCCC/C=C\C/C=C\C/C=C\CC [Compound 9] | Water solubility (Water solubility): not water-soluble
4 | virtually inactive | CCCCCCCCCCCCCCCC(=O)OC[C@H](CSC[C@H](NC(=O)CC[C@H](N)C(=O)O)C(=O)NCC(=O)OC(C)C)OC(=O)CCCCCCCCCCCCCCC [Compound 11] | –
5 | inactive | CCOCCOCCOCCCNCC(=O)OC[C@H](CSC[C@H](N)C(=O)N[C@@H](CO)C(=O)O)OC(=O)CNCCCOCCOCCOCC [Compound 24] | –
6 | unexpectedly active | CCCCCCCCCCCCCCCC(=O)OC[C@@H](O)CSC[C@H](N)C(=O)N[C@@H](CO)C(=O)O [Compound 35] | –
7 | unexpectedly active | CCCCCCCCCCCCCCCC(=O)O[C@H](CO)CSC[C@H](N)C(=O)N[C@@H](CO)C(=O)O [Compound 38] | –
8 | quite active | CCCCCCCCCCCCCCCC(=O)OCCSC[C@H](N)C(=O)N[C@@H](CO)C(=O)OC [Compound 44, 2-(((R)-2-amino-3-(((S)-3-hydroxy-1-methoxy-1-oxopropan-2-yl)amino)-3-oxopropyl)thio)ethyl palmitate, trifluoroacetate] | Water solubility (Water solubility): water-soluble; pEC50 (human TLR2): 8.26
9 | completely inactive | CCCCCCCCCCCCCCCC(=O)OCCCSC[C@H](N)C(=O)N[C@@H](CO)C(=O)OC [Compound 47, 3-(((R)-2-amino-3-(((S)-3-hydroxy-1-methoxy-1-oxopropan-2-yl)amino)-3-oxopropyl)thio)propyl palmitate, trifluoroacetate] | –
10 | virtually bereft of activity | CCCCCCCCCCCCCCCCOC(=O)CSC[C@H](N)C(=O)N[C@@H](CO)C(=O)OC [Compound 50, (S)-methyl 2-((R)-2-amino-3-((2-(hexadecyloxy)-2-oxoethyl)thio)propanamido)-3-hydroxypropanoate, trifluoroacetate] | –
11 | virtually bereft of activity | CCCCCCCCCCCCCCCCOC(=O)CCSC[C@H](N)C(=O)N[C@@H](CO)C(=O)OC [Compound 53, (S)-methyl 2-((R)-2-amino-3-((3-(hexadecyloxy)-3-oxopropyl)thio)propanamido)-3-hydroxypropanoate, trifluoroacetate] | –
12 | inactive | CCCCCCCCCCCCCCCC(=O)OC[C@H](CSC(C)(C)[C@@H](N)C(=O)N[C@@H](CO)C(=O)OC)OC(=O)CCCCCCCCCCCCCCC [Compound 59] | –
13 | inactive | CCCCCCCCCCCCCCCC(=O)OC[C@H](CSC(C)(C)[C@H](N)C(=O)N[C@@H](CO)C(=O)O)OC(=O)CCCCCCCCCCCCCCC [Compound 64] | –
14 | inactive | CCCCCCCCCCCCCCCC(=O)OC[C@H](CSCC[C@H](N)C(=O)N[C@@H](CO)C(=O)O)OC(=O)CCCCCCCCCCCCCCC [Compound 69] | –
15 | inactive | CCCCCCCCCCCCCCCC(=O)OC[C@H](CSCCC(=O)N[C@@H](CO)C(=O)OC)OC(=O)CCCCCCCCCCCCCCC [Compound 74] | –
16 | – | CCCCCCCCCCCCCCCC(=O)OCC(CSC[C@H](N)C(=O)N[C@@H](CO)C(=O)O)OC(=O)CCCCCCCCCCCCCCC (stereo partly drawn) [PAM2CS, S-[2,3-bis(palmitoyloxy)-(2RS)-propyl]-R-cysteinyl-S-serine] | Pro-inflammatory activity (human blood): devoid of any detectable pro-inflammatory activity; Local reactogenicity and pyrogenicity (rabbit): devoid; Adjuvanticity [1]: potently adjuvantic

Row | Structure (SMILES) | TLR2-agonistic activity (in words) (human TLR2) | other results
17 | CCCCCCCCCCCC(=O)OC[C@H](CSC[C@H](N)C(=O)N[C@@H](CO)C(=O)O)OC(=O)CCCCCCCCCCC [Compound 17] | lower in activity than the parent PAM2CS compound | –
18 | CCCCCCCCCCCCCC(=O)OC[C@H](CSC[C@H](N)C(=O)N[C@@H](CO)C(=O)O)OC(=O)CCCCCCCCCCCCC [Compound 18] | lower in activity than the parent PAM2CS compound | –
19 | CCCCCCCCCCCCCCCCCC(=O)OC[C@H](CSC[C@H](N)C(=O)N[C@@H](CO)C(=O)O)OC(=O)CCCCCCCCCCCCCCCCC [Compound 19] | lower in activity than the parent PAM2CS compound | –
